Test results as given in ChEMBL document CHEMBL4364301 (Eur J Med Chem, 2019).

Tests used:
Type in all cases: functional
VCaP [1] = experiment: Antiproliferative activity against human VCaP cells assessed as T/C value at 1 uM incubated for 96 hrs by propidium iodide based 2D monolayer assay
Summary of the method: (§1)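 Cells were kept in RPMI 1640 with 25 mM HEPES, 10% FCS and gentamicin at 37 °C under 5% CO2, and plated at 4,000-20,000 cells/well. After 24 h recovery, compound in medium or medium alone (control wells) was added at 10 half-log concentrations from 0.0032 to 100 µM, in triplicate, with at most 0.3% DMSO. After 96 h, wells were PBS-washed, stained with 7 µg/ml PI and 0.1% Triton X-100, and fluorescence read at 530/620 nm. IC50 came from a 4-parameter fit, geometric mean.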

CWR22R [2] = experiment: Antiproliferative activity against human 22Rv1 cells assessed as T/C value at 3.2 x 10^-1 uM incubated for 96 hrs by propidium iodide based 2D monolayer assay; summary of the method: as §1
CWR22R [3] = experiment: Antiproliferative activity against human 22Rv1 cells assessed as T/C value at 1 uM incubated for 96 hrs by propidium iodide based 2D monolayer assay; summary of the method: as §1
VCaP [4] = experiment: Antiproliferative activity against human VCaP cells assessed as T/C value at 1 x 10^-2 uM incubated for 96 hrs by propidium iodide based 2D monolayer assay; summary of the method: as §1
DU-145 [5] = experiment: Antiproliferative activity against human DU145 cells assessed as T/C value at 3.2 uM incubated for 96 hrs by propidium iodide based 2D monolayer assay; summary of the method: as §1
DU-145 [6] = experiment: Antiproliferative activity against human DU145 cells assessed as T/C value at 3.2 x 10^-3 uM incubated for 96 hrs by propidium iodide based 2D monolayer assay
Summary of the method: as §1, with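 “After” for “Cells were kept in RPMI 1640 with 25 mM HEPES, 10% FCS and gentamicin at 37 °C under 5% CO2, and plated at 4,000-20,000 cells/well. After”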

VCaP [7] = experiment: Antiproliferative activity against human VCaP cells assessed as T/C value at 1 x 10^-1 uM incubated for 96 hrs by propidium iodide based 2D monolayer assay; summary of the method: as §1
CWR22R [8] = experiment: Antiproliferative activity against human 22Rv1 cells assessed as T/C value at 1 x 10^-2 uM incubated for 96 hrs by propidium iodide based 2D monolayer assay; summary of the method: as §1
DU-145 [9] = experiment: Antiproliferative activity against human DU145 cells assessed as reduction in cell growth incubated for 96 hrs by propidium iodide based 2D monolayer assay; conditions: DU-145, 96 h
Summary of the method: as §1, with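 “After” for “Cells were kept in RPMI 1640 with 25 mM HEPES, 10% FCS and gentamicin at 37 °C under 5% CO2, and plated at 4,000-20,000 cells/well. After”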

DU-145 [10] = experiment: Antiproliferative activity against human DU145 cells assessed as T/C value at 3.2 x 10^-1 uM incubated for 96 hrs by propidium iodide based 2D monolayer assay
Summary of the method: as §1, with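 “After” for “Cells were kept in RPMI 1640 with 25 mM HEPES, 10% FCS and gentamicin at 37 °C under 5% CO2, and plated at 4,000-20,000 cells/well. After”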

VCaP [11] = experiment: Antiproliferative activity against human VCaP cells assessed as T/C value at 3.2 uM incubated for 96 hrs by propidium iodide based 2D monolayer assay; summary of the method: as §1
LNCaP [12] = experiment: Antiproliferative activity against human LNCAP cells assessed as T/C value at 3.2 x 10^1 uM incubated for 96 hrs by propidium iodide based 2D monolayer assay; summary of the method: as §1
CWR22R [13] = experiment: Antiproliferative activity against human 22Rv1 cells assessed as T/C value at 1 x 10^1 uM incubated for 96 hrs by propidium iodide based 2D monolayer assay; summary of the method: as §1
VCaP [14] = experiment: Antiproliferative activity against human VCaP cells assessed as T/C value at 3.2 x 10^1 uM incubated for 96 hrs by propidium iodide based 2D monolayer assay
Summary of the method: (§2)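 VCaP cells in RPMI 1640 with 10% FCS at 37 °C, 5% CO2, seeded 4,000–20,000 cells/well and left 24 h before dosing. Compounds from DMSO stocks were diluted in half-log steps in medium, 10 concentrations 0.0032–100 μM, triplicate wells, max 0.3% DMSO. After 96 h, cells were washed, stained with 7 μg/ml propidium iodide plus 0.1% Triton X-100 for 1–2 h at room temperature, and fluorescence read at ex 530/em 620 nm.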

DU-145 [15] = experiment: Antiproliferative activity against human DU145 cells assessed as T/C value at 3.2 x 10^1 uM incubated for 96 hrs by propidium iodide based 2D monolayer assay; summary of the method: as §1
CWR22R [16] = experiment: Antiproliferative activity against human 22Rv1 cells assessed as reduction in cell growth incubated for 96 hrs by propidium iodide based 2D monolayer assay; conditions: 22Rv1, 96 h
Summary of the method: as §1, with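 “After” for “Cells were kept in RPMI 1640 with 25 mM HEPES, 10% FCS and gentamicin at 37 °C under 5% CO2, and plated at 4,000-20,000 cells/well. After”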

VCaP [17] = experiment: Antiproliferative activity against human VCaP cells assessed as T/C value at 3.2 x 10^-2 uM incubated for 96 hrs by propidium iodide based 2D monolayer assay; summary of the method: as §2
CWR22R [18] = experiment: Antiproliferative activity against human 22Rv1 cells assessed as T/C value at 3.2 x 10^-3 uM incubated for 96 hrs by propidium iodide based 2D monolayer assay; summary of the method: as §1
DU-145 [19] = experiment: Antiproliferative activity against human DU145 cells assessed as T/C value at 1 x 10^2 uM incubated for 96 hrs by propidium iodide based 2D monolayer assay; summary of the method: as §1
VCaP [20] = experiment: Antiproliferative activity against human VCaP cells assessed as T/C value at 3.2 x 10^-1 uM incubated for 96 hrs by propidium iodide based 2D monolayer assay; summary of the method: as §2
LNCaP [21] = experiment: Antiproliferative activity against human LNCAP cells assessed as T/C value at 3.2 uM incubated for 96 hrs by propidium iodide based 2D monolayer assay; summary of the method: as §1
LNCaP [22] = experiment: Antiproliferative activity against human LNCAP cells assessed as T/C value at 3.2 x 10^-2 uM incubated for 96 hrs by propidium iodide based 2D monolayer assay; summary of the method: as §1
VCaP [23] = experiment: Antiproliferative activity against human VCaP cells assessed as T/C value at 1 x 10^2 uM incubated for 96 hrs by propidium iodide based 2D monolayer assay; summary of the method: as §1
VCaP [24] = experiment: Antiproliferative activity against human VCaP cells assessed as reduction in cell growth incubated for 96 hrs by propidium iodide based 2D monolayer assay; summary of the method: as §2
DU-145 [25] = experiment: Antiproliferative activity against human DU145 cells assessed as T/C value at 1 uM incubated for 96 hrs by propidium iodide based 2D monolayer assay
Summary of the method: as §1, with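 “After” for “Cells were kept in RPMI 1640 with 25 mM HEPES, 10% FCS and gentamicin at 37 °C under 5% CO2, and plated at 4,000-20,000 cells/well. After”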

DU-145 [26] = experiment: Antiproliferative activity against human DU145 cells assessed as T/C value at 1 x 10^1 uM incubated for 96 hrs by propidium iodide based 2D monolayer assay
Summary of the method: as §1, with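 “After” for “Cells were kept in RPMI 1640 with 25 mM HEPES, 10% FCS and gentamicin at 37 °C under 5% CO2, and plated at 4,000-20,000 cells/well. After”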

CWR22R [27] = experiment: Antiproliferative activity against human 22Rv1 cells assessed as T/C value at 3.2 x 10^1 uM incubated for 96 hrs by propidium iodide based 2D monolayer assay; summary of the method: as §1
LNCaP [28] = experiment: Antiproliferative activity against human LNCAP cells assessed as reduction in cell growth incubated for 96 hrs by propidium iodide based 2D monolayer assay
Summary of the method: as §1, with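 “After” for “Cells were kept in RPMI 1640 with 25 mM HEPES, 10% FCS and gentamicin at 37 °C under 5% CO2, and plated at 4,000-20,000 cells/well. After”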

LNCaP [29] = experiment: Antiproliferative activity against human LNCAP cells assessed as T/C value at 1 x 10^-2 uM incubated for 96 hrs by propidium iodide based 2D monolayer assay; summary of the method: as §1
LNCaP [30] = experiment: Antiproliferative activity against human LNCAP cells assessed as T/C value at 1 uM incubated for 96 hrs by propidium iodide based 2D monolayer assay; summary of the method: as §1
DU-145 [31] = experiment: Antiproliferative activity against human DU145 cells assessed as T/C value at 3.2 x 10^-2 uM incubated for 96 hrs by propidium iodide based 2D monolayer assay
Summary of the method: as §1, with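 “After” for “Cells were kept in RPMI 1640 with 25 mM HEPES, 10% FCS and gentamicin at 37 °C under 5% CO2, and plated at 4,000-20,000 cells/well. After”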

CWR22R [32] = experiment: Antiproliferative activity against human 22Rv1 cells assessed as T/C value at 3.2 uM incubated for 96 hrs by propidium iodide based 2D monolayer assay; summary of the method: as §1

Structure (SMILES): CC(O)(COc1ccc(C(F)(F)C(F)(F)F)cc1)C(=O)Nc1cc(C(F)(F)F)cc(C(F)(F)F)c1 (racemic)
- T/C (VCaP [1]): 94%
- T/C (CWR22R [2]): 108%
- T/C (CWR22R [3]): 107%
- T/C (VCaP [4]): 91%
- T/C (DU-145 [5]): 108%
- T/C (DU-145 [6]): 101%
- T/C (VCaP [7]): 89%
- T/C (CWR22R [8]): 109%
- IC50 (DU-145 [9]): 6.8 µM
- IC70 (DU-145 [9]): 7.99 µM
- T/C (DU-145 [10]): 123%
- T/C (VCaP [11]): 45%
- T/C (LNCaP [12]): 2%
- T/C (CWR22R [13]): 9%
- T/C (VCaP [14]): 6%
- T/C (DU-145 [15]): 3%
- IC50 (CWR22R [16]): 2.5 µM
- IC70 (CWR22R [16]): 3.11 µM
- T/C (VCaP [17]): 90%
- T/C (CWR22R [18]): 106%
- T/C (DU-145 [19]): -1%
- T/C (VCaP [20]): 99%
- T/C (LNCaP [21]): 25%
- T/C (LNCaP [22]): 87%
- T/C (VCaP [23]): 2%
- IC50 (VCaP [24]): 3 µM
- IC70 (VCaP [24]): 4.16 µM
- T/C (DU-145 [25]): 115%
- T/C (DU-145 [26]): 13%
- T/C (CWR22R [27]): 5%
- IC50 (LNCaP [28]): 2.7 µM
- IC70 (LNCaP [28]): 3.04 µM
- T/C (LNCaP [29]): 94%
- T/C (LNCaP [30]): 93%
- T/C (DU-145 [31]): 108%
- T/C (CWR22R [32]): 29%

Structure (SMILES): CC(O)(COc1cccc(S(F)(F)(F)(F)F)c1)C(=O)Nc1ccc([N+](=O)[O-])c(C(F)(F)F)c1 (racemic)
- T/C (VCaP [1]): 94 - 108%
- T/C (CWR22R [2]): 107 - 111%
- T/C (CWR22R [3]): 101 - 109%
- T/C (VCaP [4]): 97 - 108%
- T/C (DU-145 [5]): 116%
- T/C (DU-145 [6]): 111 - 116%
- T/C (VCaP [7]): 94 - 115%
- T/C (CWR22R [8]): 100 - 106%
- IC50 (DU-145 [9]): 7.4 µM
- IC70 (DU-145 [9]): 7.24 to 8.54 µM
- T/C (DU-145 [10]): 121 - 129%
- T/C (VCaP [11]): 81 - 87%
- T/C (LNCaP [12]): -1%
- T/C (CWR22R [13]): 13 - 14%
- T/C (VCaP [14]): 2 - 4%
- T/C (DU-145 [15]): 1%
- IC50 (CWR22R [16]): 5.4 µM
- IC70 (CWR22R [16]): 5.77 to 6.98 µM
- T/C (VCaP [17]): 86 - 107%
- T/C (CWR22R [18]): 97 - 104%
- T/C (DU-145 [19]): 1%
- T/C (VCaP [20]): 94 - 113%
- T/C (LNCaP [21]): 54 - 71%
- T/C (LNCaP [22]): 92 - 95%
- T/C (VCaP [23]): 5 - 11%
- IC50 (VCaP [24]): 5.3 µM
- IC70 (VCaP [24]): 7.82 to 8.69 µM
- T/C (DU-145 [25]): 122 - 125%
- T/C (DU-145 [26]): 9 - 16%
- T/C (CWR22R [27]): 2%
- IC50 (LNCaP [28]): 3.3 µM
- IC70 (LNCaP [28]): 4.37 to 5.15 µM
- T/C (LNCaP [29]): 94 - 104%
- T/C (LNCaP [30]): 84 - 93%
- T/C (DU-145 [31]): 116 - 124%
- T/C (CWR22R [32]): 62 - 92%
